Source: ChEMBL document CHEMBL3272173, “Synthesis and biological activity of peptide antagonists of luliberin (luteinizing hormone-releasing hormone)” (J Med Chem, 1979)
Values joined by “and” are separate entries in the source; they are usually repeats but may differ in a detail not shown here. Equal entries are not always repeated.

Legend:
[1] = Solubility of the compound in 0.9% sodium chloride; assay type: physicochemical
Rattus norvegicus [2] = test: Antiovulatory activity in sc dosed CD rat assessed as blockade of ovulation administered as six doses at 1200, 1230, 1300, 1350, 1400 and 1450 hrs during proestrus stage measured during estrus stage by dissecting microscopic analysis; assay type: functional
Summary of the method: (§1)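 Cycling Charles River CD rats were given six subcutaneous injections of analogue in 0.1 mL propylene glycol on the afternoon of proestrus, and controls received vehicle alone. Rats were killed the next morning (estrus). Ovulating animals were scored and ova in the oviducts were counted under a dissecting microscope.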

Rattus norvegicus [3] = test: Antiovulatory activity in CD rat assessed as blockade of ovulation at 0.1 mg, sc administered as six doses at 1200, 1230, 1300, 1350, 1400 and 1450 hrs during proestrus stage measured during estrus stage by dissecting microscopic analysis; assay type: functional; summary of the method: as §1
[4] = Solubility of the compound in water; assay type: physicochemical
[5] = molecular target: T1, Gonadotropin-releasing hormone receptor (Rattus norvegicus) (UniProt P30969); test: In vitro antagonist activity at GNRHR in CD rat anterior pituitary gland assessed as inhibition of LH-RH-stimulated LH release at compound to LH-RH molar ratio of 20 after 4 hrs by radioimmunoassay; conditions: concentration not given here
T1 sequence (whole entry): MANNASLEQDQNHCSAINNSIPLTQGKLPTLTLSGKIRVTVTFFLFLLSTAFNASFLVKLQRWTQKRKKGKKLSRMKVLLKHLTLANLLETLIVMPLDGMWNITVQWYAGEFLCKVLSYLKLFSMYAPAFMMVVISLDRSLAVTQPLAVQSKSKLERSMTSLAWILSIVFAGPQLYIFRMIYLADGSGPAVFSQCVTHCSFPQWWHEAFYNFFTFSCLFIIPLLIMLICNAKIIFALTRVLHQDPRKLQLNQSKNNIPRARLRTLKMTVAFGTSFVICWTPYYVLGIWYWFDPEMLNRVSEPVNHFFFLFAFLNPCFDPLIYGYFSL
Summary of the method: (§2)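 Anterior pituitaries from diestrus CD rats (200-250 g) were dissociated enzymatically (collagenase, hyaluronidase, then Viokase). Cells were cultured 4 days at 1.67 × 10^5 cells/mL in DME with 10% horse serum and 2.5% fetal calf serum, then washed serum-free. Duplicate cultures received LH-RH (2-5 × 10^-10 M) with a single analogue concentration in serum-free DME for 4 h at 37 °C. LH in the medium was measured by RIA and reported as % inhibition of LH-RH-stimulated release.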

[6] = molecular target: T1, Gonadotropin-releasing hormone receptor (Rattus norvegicus); test: In vitro antagonist activity at GNRHR in CD rat anterior pituitary gland assessed as inhibition of LH-RH-stimulated LH release at compound to LH-RH molar ratio of 1.7 after 4 hrs by radioimmunoassay; conditions: concentration not given here; summary of the method: as §2
[7] = molecular target: T1, Gonadotropin-releasing hormone receptor (Rattus norvegicus); test: In vitro antagonist activity at GNRHR in CD rat anterior pituitary gland assessed as ratio of molar concentration of compound to LH-RH for inhibition of LH-RH-stimulated LH release after 4 hrs by radioimmunoassay
Summary of the method: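 Monolayers were cultured 4 days from dissociated anterior pituitary cells of diestrus CD rats. They were exposed in duplicate to LH-RH (2-5 × 10^-10 M) plus multiple analogue concentrations in serum-free DME for 4 h at 37 °C. LH in the medium was measured by radioimmunoassay. The ED50 molar ratio is the analogue:LH-RH molar ratio giving 50% inhibition of LH-RH-stimulated LH release.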

[8] = molecular target: T1, Gonadotropin-releasing hormone receptor (Rattus norvegicus); test: In vitro antagonist activity at GNRHR in CD rat anterior pituitary gland assessed as inhibition of LH-RH-stimulated LH release at compound to LH-RH molar ratio of 40 after 4 hrs by radioimmunoassay; conditions: concentration not given here; summary of the method: as §2
[9] = molecular target: T1, Gonadotropin-releasing hormone receptor (Rattus norvegicus); test: In vitro antagonist activity at GNRHR in CD rat anterior pituitary gland assessed as inhibition of LH-RH-stimulated LH release at compound to LH-RH molar ratio of 100 after 4 hrs by radioimmunoassay; conditions: concentration not given here; summary of the method: as §2
[10] = molecular target: T1, Gonadotropin-releasing hormone receptor (Rattus norvegicus); test: In vitro antagonist activity at GNRHR in CD rat anterior pituitary gland assessed as inhibition of LH-RH-stimulated LH release at compound to LH-RH molar ratio of 5 after 4 hrs by radioimmunoassay; conditions: concentration not given here; summary of the method: as §2
[11] = molecular target: T1, Gonadotropin-releasing hormone receptor (Rattus norvegicus); test: In vitro antagonist activity at GNRHR in CD rat anterior pituitary gland assessed as inhibition of LH-RH-stimulated LH release at compound to LH-RH molar ratio of 28 after 4 hrs by radioimmunoassay; conditions: concentration not given here; summary of the method: as §2
Rattus norvegicus [12] = test: Antiovulatory activity in CD rat assessed as blockade of ovulation at 10 mg, sc administered as six doses at 1200, 1230, 1300, 1350, 1400 and 1450 hrs during proestrus stage measured during estrus stage by dissecting microscopic analysis; assay type: functional; summary of the method: as §1
Rattus norvegicus [13] = test: Antiovulatory activity in CD rat assessed as blockade of ovulation at 0.3 mg, sc administered as six doses at 1200, 1230, 1300, 1350, 1400 and 1450 hrs during proestrus stage measured during estrus stage by dissecting microscopic analysis; assay type: functional; summary of the method: as §1
[14] = molecular target: T1, Gonadotropin-releasing hormone receptor (Rattus norvegicus); test: In vitro antagonist activity at GNRHR in CD rat anterior pituitary gland assessed as inhibition of LH-RH-stimulated LH release at compound to LH-RH molar ratio of 500 after 4 hrs by radioimmunoassay; conditions: concentration not given here; summary of the method: as §2

CC(=O)O.CC(C)C[C@H](NC(=O)[C@@H](Cc1c[nH]c2ccccc12)NC(=O)[C@H](Cc1ccc(O)cc1)NC(=O)[C@H](CO)NC(=O)[C@H](Cc1c[nH]c2ccccc12)NC(=O)[C@H](COCc1ccccc1)NC(=O)OC(C)(C)C)C(=O)N[C@@H](CCCNC(=N)N)C(=O)N1CCC[C@H]1C(=O)NCC(N)=O
solubility [1]: 0.016 mg/mL
ED50 (Rattus norvegicus [2]): 0.05 mg
inhibition (INH) (Rattus norvegicus [3]): 100%
solubility [4]: 3 mg/mL

CC(C)C[C@H](NC(=O)[C@@H](Cc1c[nH]c2ccccc12)NC(=O)[C@H](Cc1ccc(O)cc1)NC(=O)[C@H](CO)NC(=O)[C@H](Cc1c[nH]c2ccccc12)NC(=O)[C@H](COCc1ccccc1)NC(=O)OC(C)(C)C)C(=O)N[C@@H](CCCNC(=N)N)C(=O)N1CCC[C@H]1C(=O)NCC(N)=O
inhibition [5]: 71%
inhibition [6]: 64%
ED50 [7]: 1.3 molar ratio and 2 molar ratio

CCNC(=O)[C@@H]1CCCN1C(=O)[C@H](CCCNC(=N)N)NC(=O)[C@H](CC(C)C)NC(=O)[C@@H](Cc1ccccc1)NC(=O)[C@H](Cc1ccc(O)cc1)NC(=O)[C@H](CO)NC(=O)[C@H](Cc1c[nH]c2ccccc12)NC(=O)[C@H](CCC(N)=O)NC(=O)OCc1ccccc1
inhibition [8]: 70%
inhibition [9]: 70%
ED50 [7]: 12.8 molar ratio and 7.7 molar ratio

CCNC(=O)[C@@H]1CCCN1C(=O)[C@H](CCCNC(=N)N)NC(=O)[C@H](CC(C)C)NC(=O)[C@H](NC(=O)[C@H](Cc1ccc(O)cc1)NC(=O)[C@H](CO)NC(=O)[C@H](Cc1c[nH]c2ccccc12)NC(=O)[C@H](CCC(N)=O)NC(=O)OCc1ccccc1)[C@@H](O)c1ccccc1
inhibition [10]: 77%
inhibition [11]: 82%

CCNC(=O)[C@@H]1CCCN1C(=O)[C@H](CCCNC(=N)N)NC(=O)[C@H](CC(C)C)NC(=O)[C@@H](Cc1ccccc1)NC(=O)[C@H](Cc1ccc(O)cc1)NC(=O)[C@H](CO)NC(=O)[C@H](Cc1c[nH]c2ccccc12)NC(=O)[C@H](CCC(N)=O)NC(=O)OCc1ccccc1.Cl
inhibition (INH) (Rattus norvegicus [12]): 0%
ED50 (Rattus norvegicus [2]): >10 mg

CC(C)C[C@H](NC(=O)[C@@H](Cc1ccccc1)NC(=O)[C@H](Cc1ccc(O)cc1)NC(=O)[C@H](CO)NC(=O)[C@H](Cc1c[nH]c2ccccc12)NC(=O)[C@@H](Cc1ccccc1)NC(=O)[C@@H]1CCC(=O)N1)C(=O)N[C@@H](CCCNC(=N)N)C(=O)N1CCC[C@H]1C(=O)NCC(N)=O.Cl
ED50 (Rattus norvegicus [2]): 0.1 mg
inhibition (INH) (Rattus norvegicus [13]): 100%
inhibition [14]: 98%
ED50 [7]: 76 molar ratio
